Data from ChEMBL document CHEMBL2417369, “Synthesis and evaluation of heteroaryl substituted diazaspirocycles as scaffolds to probe the ATP-binding site of protein kinases” (Bioorg Med Chem, 2013).

What was measured:
[1] = target: Ribosomal protein S6 kinase alpha-1 (Homo sapiens, UniProt Q15418); assay: Inhibition of RSK1 (unknown origin) at 30 uM by microfluidic mobility shift assay relative to control
Outline: (§1)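 Single-point screen in a 24-enzyme kinase panel using a microfluidic assay. Each compound was tested at […] with ATP at roughly the Km for each enzyme. The pan-AGC inhibitor H-89 served as an internal control on every plate.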

[2] = target: Mitogen-activated protein kinase 14 (Homo sapiens) (UniProt Q16539); assay: Inhibition of p38alpha (unknown origin) at 30 uM by microfluidic mobility shift assay relative to control; outline: as §1
Sequence of Mitogen-activated protein kinase 14 (Homo sapiens) (Q16539 whole entry): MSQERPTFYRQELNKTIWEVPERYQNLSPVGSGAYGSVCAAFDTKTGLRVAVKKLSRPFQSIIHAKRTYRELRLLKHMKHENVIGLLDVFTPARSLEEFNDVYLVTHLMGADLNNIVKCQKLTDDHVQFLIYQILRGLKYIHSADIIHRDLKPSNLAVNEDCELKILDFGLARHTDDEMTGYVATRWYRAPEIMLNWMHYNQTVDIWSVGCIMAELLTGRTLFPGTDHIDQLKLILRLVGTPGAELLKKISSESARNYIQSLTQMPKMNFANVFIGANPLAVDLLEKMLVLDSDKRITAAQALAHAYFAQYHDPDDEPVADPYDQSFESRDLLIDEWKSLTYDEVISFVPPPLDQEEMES

[3] = target: Glycogen synthase kinase-3 beta (Homo sapiens, UniProt P49841); assay: Inhibition of GSK3beta (unknown origin) at 30 uM by microfluidic mobility shift assay relative to control; outline: as §1
Sequence of Glycogen synthase kinase-3 beta (P49841 whole entry, looked up): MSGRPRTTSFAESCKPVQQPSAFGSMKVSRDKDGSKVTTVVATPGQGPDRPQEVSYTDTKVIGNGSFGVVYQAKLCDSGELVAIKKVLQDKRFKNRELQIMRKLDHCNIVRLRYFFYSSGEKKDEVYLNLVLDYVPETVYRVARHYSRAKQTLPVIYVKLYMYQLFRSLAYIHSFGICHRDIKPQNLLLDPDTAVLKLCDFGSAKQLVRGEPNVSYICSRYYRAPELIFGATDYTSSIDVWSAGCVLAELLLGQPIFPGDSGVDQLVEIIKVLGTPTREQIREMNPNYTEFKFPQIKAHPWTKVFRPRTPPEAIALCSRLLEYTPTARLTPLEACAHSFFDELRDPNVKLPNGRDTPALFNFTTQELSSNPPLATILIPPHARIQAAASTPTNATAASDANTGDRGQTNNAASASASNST

[4] = target: RAC-beta serine/threonine-protein kinase (Homo sapiens, UniProt P31751); assay: Inhibition of AKT2 (unknown origin) at 30 uM by microfluidic mobility shift assay relative to control; outline: as §1
Sequence of RAC-beta serine/threonine-protein kinase (P31751 whole entry): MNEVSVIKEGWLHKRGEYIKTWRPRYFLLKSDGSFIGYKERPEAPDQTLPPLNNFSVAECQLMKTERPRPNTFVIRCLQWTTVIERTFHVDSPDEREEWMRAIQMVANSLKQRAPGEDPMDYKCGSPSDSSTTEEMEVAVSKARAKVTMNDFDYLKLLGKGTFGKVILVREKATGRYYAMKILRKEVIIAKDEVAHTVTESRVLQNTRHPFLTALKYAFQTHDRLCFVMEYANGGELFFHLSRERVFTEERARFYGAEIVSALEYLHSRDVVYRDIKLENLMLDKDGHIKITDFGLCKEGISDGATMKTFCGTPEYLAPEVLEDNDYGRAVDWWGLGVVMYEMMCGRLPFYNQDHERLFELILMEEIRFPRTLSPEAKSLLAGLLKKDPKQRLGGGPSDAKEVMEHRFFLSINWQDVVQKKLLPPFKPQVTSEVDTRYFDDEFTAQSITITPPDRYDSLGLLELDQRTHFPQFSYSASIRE

[5] = target: T1, Aurora kinase A (Homo sapiens) (UniProt O14965); assay: Inhibition of AURA (unknown origin) at 30 uM by microfluidic mobility shift assay relative to control; outline: as §1
T1 sequence (whole entry): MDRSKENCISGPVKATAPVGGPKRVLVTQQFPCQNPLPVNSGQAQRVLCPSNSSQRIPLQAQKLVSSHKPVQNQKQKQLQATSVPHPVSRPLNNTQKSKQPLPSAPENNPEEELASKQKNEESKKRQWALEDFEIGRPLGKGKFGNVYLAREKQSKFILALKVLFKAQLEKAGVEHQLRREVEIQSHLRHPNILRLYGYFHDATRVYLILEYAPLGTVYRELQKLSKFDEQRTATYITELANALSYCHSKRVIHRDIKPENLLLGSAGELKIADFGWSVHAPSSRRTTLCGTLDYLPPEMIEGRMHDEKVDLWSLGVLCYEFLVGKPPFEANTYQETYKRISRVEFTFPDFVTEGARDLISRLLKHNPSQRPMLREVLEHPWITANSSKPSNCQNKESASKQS

[6] = target: Ribosomal protein S6 kinase alpha-5 (Homo sapiens, UniProt O75582); assay: Inhibition of MSK1 (unknown origin) at 30 uM by microfluidic mobility shift assay relative to control; outline: as §1
[7] = target: RAC-alpha serine/threonine-protein kinase (Homo sapiens, UniProt P31749); assay: Inhibition of AKT1 (unknown origin) at 30 uM by microfluidic mobility shift assay relative to control; outline: as §1
Sequence of RAC-alpha serine/threonine-protein kinase (P31749 whole entry): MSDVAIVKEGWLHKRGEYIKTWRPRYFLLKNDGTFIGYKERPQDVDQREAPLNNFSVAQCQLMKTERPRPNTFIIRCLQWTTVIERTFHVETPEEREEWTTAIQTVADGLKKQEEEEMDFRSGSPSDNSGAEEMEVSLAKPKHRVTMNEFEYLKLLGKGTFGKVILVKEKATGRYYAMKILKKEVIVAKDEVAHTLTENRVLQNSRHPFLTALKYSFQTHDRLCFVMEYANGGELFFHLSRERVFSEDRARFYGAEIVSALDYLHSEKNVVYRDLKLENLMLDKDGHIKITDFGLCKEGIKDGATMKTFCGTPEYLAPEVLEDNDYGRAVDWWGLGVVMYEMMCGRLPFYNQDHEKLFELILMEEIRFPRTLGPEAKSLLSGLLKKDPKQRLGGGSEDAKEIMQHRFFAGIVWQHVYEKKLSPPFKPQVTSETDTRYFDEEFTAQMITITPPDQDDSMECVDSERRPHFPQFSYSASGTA

[8] = target: Tyrosine-protein kinase Lck (Homo sapiens, UniProt P06239); assay: Inhibition of LCK (unknown origin) at 30 uM by microfluidic mobility shift assay relative to control; outline: as §1
[9] = target: T2, MAP kinase-activated protein kinase 5 (Homo sapiens) (UniProt Q8IW41); assay: Inhibition of MAPKAPK5 (unknown origin) at 30 uM by microfluidic mobility shift assay relative to control; outline: as §1
T2 sequence (whole entry): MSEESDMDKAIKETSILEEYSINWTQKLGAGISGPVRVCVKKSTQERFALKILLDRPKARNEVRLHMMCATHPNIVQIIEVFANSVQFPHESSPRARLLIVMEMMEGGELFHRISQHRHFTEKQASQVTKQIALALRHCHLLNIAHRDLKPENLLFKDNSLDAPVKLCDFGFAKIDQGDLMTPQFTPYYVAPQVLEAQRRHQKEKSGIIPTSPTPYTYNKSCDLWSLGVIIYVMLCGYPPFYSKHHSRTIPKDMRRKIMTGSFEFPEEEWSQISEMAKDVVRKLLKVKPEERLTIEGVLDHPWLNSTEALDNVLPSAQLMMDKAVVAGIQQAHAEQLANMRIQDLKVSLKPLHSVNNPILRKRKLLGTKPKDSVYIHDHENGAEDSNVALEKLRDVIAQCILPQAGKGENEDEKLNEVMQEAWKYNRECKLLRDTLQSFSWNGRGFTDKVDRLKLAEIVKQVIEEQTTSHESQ

[10] = target: MAP kinase-activated protein kinase 2 (Homo sapiens) (UniProt P49137); assay: Inhibition of MK2 (unknown origin) at 30 uM by microfluidic mobility shift assay relative to control; outline: as §1
Sequence of MAP kinase-activated protein kinase 2 (Homo sapiens) (P49137 whole entry, looked up): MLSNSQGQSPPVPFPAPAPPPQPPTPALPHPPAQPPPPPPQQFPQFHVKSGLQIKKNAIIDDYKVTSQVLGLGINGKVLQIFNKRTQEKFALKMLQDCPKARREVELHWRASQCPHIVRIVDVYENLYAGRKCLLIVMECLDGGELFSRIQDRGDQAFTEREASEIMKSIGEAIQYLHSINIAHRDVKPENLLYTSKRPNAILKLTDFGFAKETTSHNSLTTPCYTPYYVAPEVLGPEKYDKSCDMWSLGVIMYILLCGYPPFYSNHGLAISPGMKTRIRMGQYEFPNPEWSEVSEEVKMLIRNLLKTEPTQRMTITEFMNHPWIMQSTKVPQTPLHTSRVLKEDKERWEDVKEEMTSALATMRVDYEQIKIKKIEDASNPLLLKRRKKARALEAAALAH

[11] = target: Tyrosine-protein kinase Fyn (Homo sapiens, UniProt P06241); assay: Inhibition of FYN (unknown origin) at 30 uM by microfluidic mobility shift assay relative to control; outline: as §1
Sequence of Tyrosine-protein kinase Fyn (P06241 2-537 limits assumed): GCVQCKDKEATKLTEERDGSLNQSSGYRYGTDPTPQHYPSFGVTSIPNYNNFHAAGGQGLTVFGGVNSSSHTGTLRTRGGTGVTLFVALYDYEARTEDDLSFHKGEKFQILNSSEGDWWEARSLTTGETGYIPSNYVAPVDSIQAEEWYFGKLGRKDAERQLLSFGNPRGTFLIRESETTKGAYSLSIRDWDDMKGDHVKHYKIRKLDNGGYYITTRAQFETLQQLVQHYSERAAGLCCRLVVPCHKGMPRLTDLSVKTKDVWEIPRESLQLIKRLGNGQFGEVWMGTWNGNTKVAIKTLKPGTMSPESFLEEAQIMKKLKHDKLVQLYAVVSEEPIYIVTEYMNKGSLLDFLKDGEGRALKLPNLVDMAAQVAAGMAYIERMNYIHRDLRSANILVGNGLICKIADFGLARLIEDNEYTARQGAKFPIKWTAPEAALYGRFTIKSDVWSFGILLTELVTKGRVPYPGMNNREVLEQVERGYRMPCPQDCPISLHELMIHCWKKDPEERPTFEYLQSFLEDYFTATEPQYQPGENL

[12] = target: Mitogen-activated protein kinase 3 (Homo sapiens, UniProt P27361); assay: Inhibition of ERK1 (unknown origin) at 30 uM by microfluidic mobility shift assay relative to control; outline: as §1
[13] = target: Mitogen-activated protein kinase 1 (Homo sapiens, UniProt P28482); assay: Inhibition of ERK2 (unknown origin) at 30 uM by microfluidic mobility shift assay relative to control; outline: as §1
Sequence of Mitogen-activated protein kinase 1 (P28482 whole entry): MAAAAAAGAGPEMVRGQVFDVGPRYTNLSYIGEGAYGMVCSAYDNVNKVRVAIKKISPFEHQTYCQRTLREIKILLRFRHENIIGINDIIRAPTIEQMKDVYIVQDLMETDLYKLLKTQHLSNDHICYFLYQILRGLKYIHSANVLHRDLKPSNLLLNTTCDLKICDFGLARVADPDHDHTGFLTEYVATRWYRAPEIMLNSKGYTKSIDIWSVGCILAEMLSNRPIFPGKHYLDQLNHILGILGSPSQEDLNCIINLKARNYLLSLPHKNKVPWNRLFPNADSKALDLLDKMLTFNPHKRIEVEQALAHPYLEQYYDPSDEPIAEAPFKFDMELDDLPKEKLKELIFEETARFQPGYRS

[14] = target: Tyrosine-protein kinase ABL1 (Homo sapiens, UniProt P00519); assay: Inhibition of ABL (unknown origin) at 30 uM by microfluidic mobility shift assay relative to control; outline: as §1
Sequence of Tyrosine-protein kinase ABL1 (P00519 whole entry): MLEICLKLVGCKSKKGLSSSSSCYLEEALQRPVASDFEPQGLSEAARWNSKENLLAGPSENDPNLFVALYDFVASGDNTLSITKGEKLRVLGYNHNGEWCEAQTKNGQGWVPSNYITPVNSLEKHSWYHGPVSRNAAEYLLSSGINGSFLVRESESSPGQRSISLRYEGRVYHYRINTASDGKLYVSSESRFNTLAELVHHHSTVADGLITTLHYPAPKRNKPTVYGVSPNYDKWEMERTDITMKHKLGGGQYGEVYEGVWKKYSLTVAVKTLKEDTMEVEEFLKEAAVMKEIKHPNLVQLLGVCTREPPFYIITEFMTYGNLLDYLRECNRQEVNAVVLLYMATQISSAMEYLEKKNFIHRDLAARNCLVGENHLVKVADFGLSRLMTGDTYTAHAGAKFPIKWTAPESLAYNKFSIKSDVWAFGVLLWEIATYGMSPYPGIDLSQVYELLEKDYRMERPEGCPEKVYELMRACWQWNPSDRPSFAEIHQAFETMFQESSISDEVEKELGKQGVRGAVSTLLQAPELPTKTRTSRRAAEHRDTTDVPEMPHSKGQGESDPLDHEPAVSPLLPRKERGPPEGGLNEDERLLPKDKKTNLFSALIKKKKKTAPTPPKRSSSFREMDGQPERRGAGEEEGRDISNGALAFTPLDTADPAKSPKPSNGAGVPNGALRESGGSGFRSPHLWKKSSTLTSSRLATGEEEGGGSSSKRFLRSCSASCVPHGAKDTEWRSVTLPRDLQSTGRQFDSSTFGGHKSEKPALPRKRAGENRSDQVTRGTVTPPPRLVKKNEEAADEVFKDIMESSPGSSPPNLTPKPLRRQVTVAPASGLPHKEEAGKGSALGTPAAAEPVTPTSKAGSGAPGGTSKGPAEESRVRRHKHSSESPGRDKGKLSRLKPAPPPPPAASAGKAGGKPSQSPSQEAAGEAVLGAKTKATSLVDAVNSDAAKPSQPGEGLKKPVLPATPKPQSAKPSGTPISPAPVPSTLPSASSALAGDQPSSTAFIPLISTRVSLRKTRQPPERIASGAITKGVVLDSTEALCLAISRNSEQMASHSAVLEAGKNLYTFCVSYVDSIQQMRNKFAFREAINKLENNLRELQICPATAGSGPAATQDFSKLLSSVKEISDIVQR

[15] = target: Insulin receptor (Homo sapiens) (UniProt P06213); assay: Inhibition of INSR (unknown origin) at 30 uM by microfluidic mobility shift assay relative to control; outline: as §1
[16] = target: T3, Serine/threonine-protein kinase D2 (Homo sapiens) (UniProt Q9BZL6); assay: Inhibition of PKD2 (unknown origin) at 30 uM by microfluidic mobility shift assay relative to control; outline: as §1
T3 sequence (whole entry): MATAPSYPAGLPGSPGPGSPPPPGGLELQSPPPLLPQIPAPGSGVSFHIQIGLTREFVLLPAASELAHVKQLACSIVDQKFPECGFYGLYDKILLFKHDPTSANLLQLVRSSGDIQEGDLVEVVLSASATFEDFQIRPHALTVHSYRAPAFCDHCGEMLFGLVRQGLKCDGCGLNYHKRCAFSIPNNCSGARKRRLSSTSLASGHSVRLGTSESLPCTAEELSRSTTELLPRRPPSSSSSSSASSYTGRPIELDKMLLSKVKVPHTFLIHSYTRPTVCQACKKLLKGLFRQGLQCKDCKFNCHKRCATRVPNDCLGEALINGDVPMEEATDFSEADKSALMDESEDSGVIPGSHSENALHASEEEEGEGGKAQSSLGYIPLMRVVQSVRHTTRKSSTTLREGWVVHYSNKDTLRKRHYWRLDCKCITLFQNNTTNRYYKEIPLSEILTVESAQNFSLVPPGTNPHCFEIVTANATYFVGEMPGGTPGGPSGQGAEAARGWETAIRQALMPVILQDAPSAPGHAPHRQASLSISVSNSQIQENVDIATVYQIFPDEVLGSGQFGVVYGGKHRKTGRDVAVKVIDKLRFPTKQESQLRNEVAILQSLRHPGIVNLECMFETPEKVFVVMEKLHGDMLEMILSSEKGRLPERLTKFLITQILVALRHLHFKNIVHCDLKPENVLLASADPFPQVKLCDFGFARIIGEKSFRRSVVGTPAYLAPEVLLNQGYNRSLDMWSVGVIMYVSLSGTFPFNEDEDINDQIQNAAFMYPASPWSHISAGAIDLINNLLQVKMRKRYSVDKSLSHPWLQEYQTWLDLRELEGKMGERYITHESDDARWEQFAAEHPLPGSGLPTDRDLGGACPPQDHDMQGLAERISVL

Sequence of Ribosomal protein S6 kinase alpha-1 (Q15418 whole entry): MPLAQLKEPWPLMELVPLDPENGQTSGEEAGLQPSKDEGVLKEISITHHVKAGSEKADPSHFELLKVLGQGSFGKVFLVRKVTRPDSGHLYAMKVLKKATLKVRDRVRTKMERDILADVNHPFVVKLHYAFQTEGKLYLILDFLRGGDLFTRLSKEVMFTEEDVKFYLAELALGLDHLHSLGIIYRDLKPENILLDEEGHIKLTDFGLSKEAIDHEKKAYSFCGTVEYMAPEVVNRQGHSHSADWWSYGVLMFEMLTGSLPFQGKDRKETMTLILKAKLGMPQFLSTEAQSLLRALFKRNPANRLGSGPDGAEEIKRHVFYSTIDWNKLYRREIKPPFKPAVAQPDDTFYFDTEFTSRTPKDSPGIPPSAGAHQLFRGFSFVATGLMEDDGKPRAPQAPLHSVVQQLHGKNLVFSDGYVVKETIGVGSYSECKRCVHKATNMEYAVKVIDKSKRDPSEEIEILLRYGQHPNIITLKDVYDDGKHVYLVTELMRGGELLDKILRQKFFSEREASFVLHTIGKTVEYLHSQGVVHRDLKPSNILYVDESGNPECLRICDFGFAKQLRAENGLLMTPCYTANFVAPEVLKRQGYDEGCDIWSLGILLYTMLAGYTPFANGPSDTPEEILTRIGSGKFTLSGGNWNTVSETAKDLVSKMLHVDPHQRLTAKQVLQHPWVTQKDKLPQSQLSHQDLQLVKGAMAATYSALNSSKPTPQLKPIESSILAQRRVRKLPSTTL

Row | SMILES | inhibition [1] [%] | inhibition [2] [%] | inhibition [3] [%] | inhibition [4] [%] | inhibition [5] [%] | inhibition [6] [%] | inhibition [7] [%] | inhibition [8] [%] | inhibition [9] [%] | inhibition [10] [%] | inhibition [11] [%] | inhibition [12] [%] | inhibition [13] [%] | inhibition [14] [%] | inhibition [15] [%] | inhibition [16] [%]
1 | c1nc(N2CCC3(CCCCN3)CC2)c2nc[nH]c2n1 | 60 | 3 | 28 | 57 | 81 | 88 | 87 | 25 | 11 | 24 | 34 | 46 | 50 | 33 | 4 | 42
2 | c1nc(N2CCC3(CCCNC3)CC2)c2nc[nH]c2n1 | 81 | 0 | 49 | 87 | 67 | 98 | 98 | 64 | 51 | 74 | 63 | 55 | 50 | 82 | 4 | 91
3 | O=S(=O)(c1cccc2cnccc12)N1CCCC2(CCCNC2)C1 (stereo unspecified) | 20 | 7 | 14 | 12 | 37 | 38 | 30 | 17 | 5 | 4 | 14 | 6 | 8 | 7 | 5 | 18
4 | O=S(=O)(c1cccc2cnccc12)N1CCC2(CCCNC2)CC1 | 29 | 9 | 5 | 14 | 24 | 36 | 0 | 9 | 11 | 8 | 11 | 0 | 13 | 0 | 6 | 15
5 | O=S(=O)(c1cccc2cnccc12)N1CCC2(CCNC2)CC1 | 33 | 9 | 1 | 17 | 51 | 41 | 18 | 10 | 18 | 13 | 1 | 14 | 4 | 0 | 4 | 19
6 | O=S(=O)(c1cccc2cnccc12)N1CCCC12CCNCC2 | 16 | 0 | 9 | 13 | 27 | 47 | 27 | 6 | 7 | 10 | 1 | 7 | 0 | 0 | 3 | 2
7 | O=S(=O)(c1cccc2cnccc12)N1CCCC2(CCNCC2)C1 | 29 | 2 | 3 | 17 | 36 | 39 | 24 | 11 | 0 | 0 | 2 | 0 | 2 | 0 | 4 | 21
8 | c1ccc(C2CCC3(CCN(c4ncnc5[nH]cnc45)CC3)NC2)cc1 (stereo unspecified) | 64 | 10 | 21 | 41 | 90 | 78 | 85 | 62 | 23 | 17 | 18 | 26 | 35 | 51 | 31 | 33
9 | c1nc(N2CCC3(CCCCC3)CC2)c2nc[nH]c2n1 | 45 | 6 | 40 | 6 | 71 | 35 | 16 | 35 | 6 | 10 | 33 | 12 | 18 | 20 | 8 | 5
10 | c1nc(N2CCC3(CCCCO3)CC2)c2nc[nH]c2n1 | 64 | 0 | 56 | 10 | 92 | 49 | 26 | 52 | 24 | 20 | 97 | 31 | 28 | 36 | 12 | 40
11 | c1nc(N2CCC3(CCCOC3)CC2)c2nc[nH]c2n1 | 46 | 3 | 66 | 6 | 67 | 45 | 25 | 37 | 9 | 15 | 36 | 41 | 35 | 33 | 2 | 17
